From ChEMBL document CHEMBL4229514, “Synthesis and biological evaluation of novel benzofuroxan-based pyrrolidine hydroxamates as matrix metalloproteinase inhibitors with nitric oxide releasing activity” (Bioorg Med Chem, 2018)
Calls of active or inactive are those of the source. No cut-off for these calls is given here.

Key:
[1] = target: 72 kDa type IV collagenase (Homo sapiens, UniProt P08253); assay: Inhibition of recombinant human MMP2 catalytic domain (Tyr110 to Asp452 residues) preincubated for 45 mins followed by […] substrate addition by fluorescence assay
How it was run: (§1)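 Fluorometric kit assay: enzyme added to assay buffer equilibrated to 37 °C, then inhibitor (NNGH as kit control) added and preincubated 45 min at 37 °C; fluorogenic substrate added to start reaction; fluorescence read at Ex/Em 328/420 nm.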

[2] = target: Matrix metalloproteinase-9 (Homo sapiens, UniProt P14780); assay: Inhibition of recombinant human MMP9 (Phe107 to Pro449 residues) expressed in Escherichia coli preincubated for 45 mins followed by […] substrate addition by fluorescence assay; how it was run: as §1
A549 = assay: Antiproliferative activity against human A549 cells after 48 hrs by MTT assay; type: functional, cell-based; conditions: A549, 48 h
How it was run: (§2)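 Cells grown in RPMI1640 with 10% FBS at 37 °C, 5% CO₂; plated 5000 per well, 4 h attachment, then exposed to a range of compound concentrations for 48 h. 0.5% MTT added for 4 h, formazan dissolved in DMSO, absorbance read at 570 nm.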

[3] = Antiproliferative activity against human ES2 cells after 48 hrs by MTT assay; type: functional, cell-based; conditions: ES-2, 48 h; how it was run: as §2
HeLa [4] = assay: Antiproliferative activity against human HeLa cells after 48 hrs by MTT assay; type: functional, cell-based; how it was run: as §2
K562 = assay: Antiproliferative activity against human K562 cells after 48 hrs by MTT assay; type: functional, cell-based; conditions: K562, 48 h; how it was run: as §2
MCF7 = assay: Antiproliferative activity against human MCF7 cells after 48 hrs by MTT assay; type: functional, cell-based; conditions: MCF7, 48 h; how it was run: as §2
MDA-MB-231 = assay: Antiproliferative activity against human MDA-MB-231 cells after 48 hrs by MTT assay; type: functional, cell-based; conditions: MDA-MB-231, 48 h; how it was run: as §2
HeLa [5] = assay: Anticlonogenic activity against human HeLa cells treated for 24 hrs measured after 2 weeks by crystal violet staining based inverted microscopic method; type: functional, cell-based
How it was run: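 HeLa cells seeded at 500 per well, exposed to compound 24 h, then grown 2 weeks at 37 °C, 5% CO₂. Washed with PBS, methanol-fixed 15 min, stained 0.1% crystal violet 10 min; colonies of more than 50 cells counted under inverted microscope to give inhibition rate.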

HeLa [6] = assay: Anti-invasive activity against human HeLa cells at 1 uM after 24 hrs using crystal violet staining by inverted microscopic based transwell chamber assay; type: functional, cell-based
How it was run: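 Transwell chambers, 8 μm pore, upper side precoated with Matrigel. 1×10⁵ HeLa cells seeded with compound (1 μM) in RPMI1640 with 1% FBS; lower chamber 10% FBS as chemoattractant. After 24 h at 37 °C, non-invaded cells swabbed off; membranes methanol-fixed 10 min, stained 0.5% crystal violet, counted microscopically.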

[7] = Cytotoxicity against HUVEC after 48 hrs by MTT assay; type: cell-based; conditions: human, HUVEC cells; how it was run: as §2
HUVEC = assay: Anti-angiogenic activity against HUVEC assessed as reduction in tube formation at 1 uM after 8 hrs by inverted microscopic method; type: functional, cell-based; conditions: Homo sapiens
How it was run: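 Matrigel-coated wells gelled 30 min at 37 °C, 5% CO₂; 1×10⁵ HUVECs per well seeded in growth medium together with compound at 1 μM, vehicle control included. Incubated 8 h at 37 °C, 5% CO₂; capillary-like tube networks imaged under inverted microscope and quantified.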

Thoracic aorta = assay: Anti-angiogenic activity against Sprague-Dawley rat thoracic aorta assessed as reduction in microvessel outgrowth arising fron aortic rings at 5 uM after 6 days by inverted microscopic method; type: functional, tissue-based
How it was run: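 Thoracic aortas from 6-week-old male Sprague Dawley rats, perivascular tissue removed, cut into ~1 mm rings and embedded in Matrigel-coated wells. Rings treated with compound at 5 μM, vehicle control included, 6 days at 37 °C, 5% CO₂. Microvessel outgrowth imaged by inverted microscope; inhibition rate counted.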

HeLa [8] = assay: Nitric oxide releasing activity in human HeLa cells assessed as nitrite accumulation at 100 uM after 5 hrs by Griess reagent based colorimetric assay; type: ADME, cell-based
How it was run: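 HeLa cells (1×10⁵ per well) incubated 5 h with compound at 100 μM. Cell-free supernatant mixed 1:1 with Griess reagent for 10 min; absorbance at 540 nm; nitrite quantified against NaNO₂ standard curve.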

HeLa [9] = assay: Antimigratory activity against human HeLa cells at 1 uM after 24 hrs using crystal violet staining by inverted microscopic based transwell chamber assay; type: functional, cell-based
How it was run: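 Uncoated Transwell chambers, 8 μm pore. 5×10⁴ HeLa cells seeded in upper chamber with compound (1 μM) in RPMI1640 containing 1% FBS; 10% FBS below as chemoattractant. 24 h at 37 °C; upper-side cells removed, membrane methanol-fixed 10 min, 0.5% crystal violet stained, migrated cells counted under inverted microscope.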

H22 = assay: Antitumor activity against […] xenografted in Kunming mouse assessed as increase in mouse survival rate at 100 mg/kg/day, ig once daily for 10 days relative to control; type: functional
How it was run: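 Female Kunming mice (20±2 g, 4–6 weeks), randomized 10 per group, were inoculated subcutaneously with H22 cells (4 × 10⁷/mL) on day 0. Dosing was intragastric, once daily for ten days, with a PBS/5% DMSO vehicle group and a positive-control group. Body weight was recorded before each dose, and survival was checked daily. Mean survival time was compared with vehicle.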

Mus musculus [10] = assay: Toxicity in Kunming mouse xenografted with […] assessed as increase in body weight at 100 mg/kg/day, ig once daily for 10 days; type: organism-based; conditions: in vivo, po, 240 h
How it was run: (§3)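 Female Kunming mice (20±2 g, 4–6 weeks), 10 per group, inoculated subcutaneously with H22 cells (4×10⁷/mL) on day 0. Compound 100 mg/kg/day given intragastrically once daily for 10 days; vehicle PBS with 5% DMSO. Body weight recorded before each dose; survival monitored daily.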

HeLa [11] = assay: Antimigratory activity against human HeLa cells assessed as reduction in wound closure at 1 uM by inverted microscopic method; type: functional, cell-based; conditions: TDE = time-dependent effect
How it was run: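 2×10⁵ HeLa cells per well grown to confluence; pipette tip scratch made, cells treated with 1 μM compound and allowed to migrate; wound imaged by inverted microscope at 0, 12, 24 and 48 h, wound closure quantified.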

Mus musculus [12] = assay: Toxicity in Kunming mouse xenografted with […] assessed as decrease in body weight at 100 mg/kg/day, ig once daily for 10 days; type: organism-based; conditions: in vivo, po, 240 h; how it was run: as §3

Chain of 72 kDa type IV collagenase (P08253 whole entry, the tested form may be a part): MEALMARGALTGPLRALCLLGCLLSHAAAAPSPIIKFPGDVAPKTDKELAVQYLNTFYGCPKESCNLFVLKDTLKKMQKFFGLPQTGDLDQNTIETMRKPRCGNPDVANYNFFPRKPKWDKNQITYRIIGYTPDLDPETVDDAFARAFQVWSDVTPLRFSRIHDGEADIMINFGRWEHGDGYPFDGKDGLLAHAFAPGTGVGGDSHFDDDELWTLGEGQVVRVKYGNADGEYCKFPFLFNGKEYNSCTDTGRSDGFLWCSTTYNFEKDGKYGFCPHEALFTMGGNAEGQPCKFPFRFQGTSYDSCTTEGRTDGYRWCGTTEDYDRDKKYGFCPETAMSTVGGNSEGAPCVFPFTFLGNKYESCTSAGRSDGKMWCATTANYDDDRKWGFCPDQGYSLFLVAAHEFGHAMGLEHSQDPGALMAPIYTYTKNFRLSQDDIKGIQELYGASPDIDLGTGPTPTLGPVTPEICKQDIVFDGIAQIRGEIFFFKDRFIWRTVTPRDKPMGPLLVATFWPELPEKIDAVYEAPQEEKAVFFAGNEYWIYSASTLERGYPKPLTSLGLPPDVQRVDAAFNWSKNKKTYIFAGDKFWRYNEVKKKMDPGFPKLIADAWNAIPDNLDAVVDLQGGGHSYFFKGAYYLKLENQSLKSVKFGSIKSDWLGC
Chain of Matrix metalloproteinase-9 (P14780 whole entry): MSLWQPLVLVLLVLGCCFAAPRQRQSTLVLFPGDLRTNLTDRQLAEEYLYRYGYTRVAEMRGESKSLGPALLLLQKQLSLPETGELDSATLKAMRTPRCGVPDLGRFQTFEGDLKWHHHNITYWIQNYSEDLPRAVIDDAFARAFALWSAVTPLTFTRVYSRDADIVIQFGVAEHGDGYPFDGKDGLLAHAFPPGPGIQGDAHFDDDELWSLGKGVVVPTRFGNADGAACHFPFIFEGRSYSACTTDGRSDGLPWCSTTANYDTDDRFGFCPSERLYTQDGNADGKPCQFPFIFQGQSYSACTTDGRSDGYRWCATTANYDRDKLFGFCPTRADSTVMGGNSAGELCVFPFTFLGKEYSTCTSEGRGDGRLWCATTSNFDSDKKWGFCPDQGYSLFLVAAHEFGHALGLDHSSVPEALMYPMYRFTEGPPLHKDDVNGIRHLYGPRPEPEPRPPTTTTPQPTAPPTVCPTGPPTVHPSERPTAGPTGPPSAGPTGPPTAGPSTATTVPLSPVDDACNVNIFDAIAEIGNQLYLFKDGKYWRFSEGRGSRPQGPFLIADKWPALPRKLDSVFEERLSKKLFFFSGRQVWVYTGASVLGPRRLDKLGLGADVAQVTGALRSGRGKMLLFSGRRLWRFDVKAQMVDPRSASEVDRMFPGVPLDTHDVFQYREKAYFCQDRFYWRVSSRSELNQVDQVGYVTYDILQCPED

| IC50 [1] [nM] | IC50 [2] [nM] | IC50 (A549) [µM] | IC50 (HeLa [4]) [µM] | IC50 (K562) [µM] | IC50 (MCF7) [µM] | IC50 (MDA-MB-231) [µM] | Nitrite concentration (HeLa [8]) [µM] | SMILES | IC50 [3] [µM] | Activity (HeLa [5]) | Activity (HeLa [6]) | CC50 at 48 h [7] [µM] | Activity (HUVEC) | Activity (Thoracic aorta) | Activity (HeLa [9]) | Activity (H22) | Activity (Mus musculus [10]) | Activity (HeLa [11]) | Activity (Mus musculus [12]) |
| --- | --- | --- | --- | --- | --- | --- | --- | --- | --- | --- | --- | --- | --- | --- | --- | --- | --- | --- | --- |
| 345 | 388 | 13.2 | 6.49 | 4.61 | 10.7 | 9.81 | 33.11 | COc1ccc(/C=C/C(=O)N2C[C@@H](NC(=O)c3ccc4no[n+]([O-])c4c3)C[C@H]2C(=O)NO)cc1OC | 14.1 | Active | Active | 36.3 | Active | Active | – | – | – | – | – |
| 414 | 524 | 25.6 | 14.1 | 11.2 | 23.4 | 16.5 | 25.51 | COc1ccc(/C=C/C(=O)N2C[C@@H](NC(=O)c3cccc4no[n+]([O-])c34)C[C@H]2C(=O)NO)cc1OC | 17.4 | Active | Active | 42.3 | Active | inactive | – | – | – | – | – |
| 182 | 242 | 21.5 | 7.24 | 4.58 | 13 | 4.19 | 27.87 | O=C(N[C@H]1C[C@@H](C(=O)NO)N(S(=O)(=O)c2ccc(Oc3ccccc3)cc2)C1)c1cccc2no[n+]([O-])c12 | 8.26 | Active | Active | 37.2 | Active | inactive | – | – | – | – | – |

More lines, now with the values behind:

| SMILES | IC50 [1] [nM] | IC50 [2] [nM] | IC50 (A549) [µM] | IC50 (HeLa [4]) [µM] | IC50 (K562) [µM] | IC50 (MCF7) [µM] | IC50 (MDA-MB-231) [µM] | Nitrite concentration (HeLa [8]) [µM] | IC50 [3] [µM] | Activity (HeLa [5]) | Activity (HeLa [6]) | CC50 at 48 h [7] [µM] | Activity (HUVEC) | Activity (Thoracic aorta) | Activity (HeLa [9]) | Activity (H22) | Activity (Mus musculus [10]) | Activity (HeLa [11]) | Activity (Mus musculus [12]) |
| --- | --- | --- | --- | --- | --- | --- | --- | --- | --- | --- | --- | --- | --- | --- | --- | --- | --- | --- | --- |
| COc1ccc(/C=C/C(=O)N2C[C@@H](NC(=O)c3cccnc3)C[C@H]2C(=O)NO)cc1OC | 266 | 360 | 78.2 | 185 | > 200 | > 200 | > 200 | – | > 200 | Active | Active | 39.8 | Active | Active | Active | Active | Toxic | – | – |
| O=C(N[C@H]1C[C@@H](C(=O)NO)N(S(=O)(=O)c2ccc(Oc3ccccc3)cc2)C1)c1ccc2no[n+]([O-])c2c1 | 102 | 162 | 5.1 | 3.82 | 3.56 | 4.19 | 7.01 | 34.43 | 7.47 | Active | Active | 32.5 | Active | Active | Active | 40.48% | – | Tde | Toxic |
